Assay: Inhibition of CXCL8-induced cell migration in human PMN cells at 0.01 uM by chemotaxis assay
Assay type: functional
Procedure, shortened: (§1)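 Human PMNs from normal-donor buffy coats (dextran sedimentation, hypotonic lysis; 95% purity, >95% viability). Cells at 1.5-3 × 10⁶/mL preincubated 15 min at 37 °C with vehicle or compound, then seeded in triplicate in the upper well of a 48-well micro-chemotaxis chamber. Lower well held CXCL8 1 nM or CXCL1 10 nM. Chamber ran 45 min at 37 °C in 5% CO₂; filters were fixed and stained, and five 100× fields per well were counted.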

Compound	inhibition at 0.01 µM
CC(C(=O)O)c1ccc(NC(=O)c2ccccc2)cc1 (stereo unspecified)	8%
CC(C(=O)O)c1ccc(OS(C)(=O)=O)cc1 (stereo unspecified)	5%
C[C@@H](C(=O)Nc1ccncc1)c1ccc(OS(=O)(=O)C(F)(F)F)cc1	11%
CCCCc1cccc(C(C)C(=O)O)c1 (stereo unspecified)	3%
C[C@@H](C(=O)NS(=O)(=O)c1cccnc1)c1ccc(OS(=O)(=O)C(F)(F)F)cc1	11%
CCC(=O)Oc1ccc(C(C)C(=O)O)cc1 (stereo unspecified)	-6%
CC(C(=O)O)c1ccc(NS(=O)(=O)C(C)C)cc1 (stereo unspecified)	44%
CC(C(=O)O)c1ccc(-c2ccccc2)cc1 (stereo unspecified)	0%
CC(C)=Cc1ccc(C(C)C(=O)O)cc1 (stereo unspecified)	14%
CC(C(=O)O)c1ccc(N2CCCC2=O)cc1 (stereo unspecified)	10%
CC(C(=O)O)c1cccc(S(=O)(=O)c2ccccc2)c1 (stereo unspecified)	9%
C[C@@H](C(=O)NS(=O)(=O)C(F)(F)F)c1ccc(OS(=O)(=O)C(F)(F)F)cc1	-4%
CNC(=O)[C@H](C)c1ccc(OS(=O)(=O)C(F)(F)F)cc1	22%
CC(C(=O)O)c1ccc(OC(=O)c2ccccc2)cc1 (stereo unspecified)	32%
C/C=C/c1cccc(C(C)C(=O)O)c1 (stereo unspecified)	-1%
CC(C(=O)O)c1cccc(C(C)(O)c2ccccc2)c1 (stereo unspecified)	0%
CC(C)C(=O)c1cccc(C(C)C(=O)O)c1 (stereo unspecified)	20%
C[C@@H](C(=O)Nc1ccccc1)c1ccc(OS(=O)(=O)C(F)(F)F)cc1	10%
C[C@@H](C(=O)NS(=O)(=O)c1ccccc1Cl)c1ccc(OS(=O)(=O)C(F)(F)F)cc1	18%
C/C=C/c1ccc(C(C)C(=O)O)cc1 (stereo unspecified)	11%

Compound	inhibition at 0.01 µM
CCC(=O)c1cccc(C(C)C(=O)O)c1 (stereo unspecified)	1%
CC(C(=O)O)c1ccc(C(C)(C)C)cc1 (stereo unspecified)	6%
CC(C)Cc1cccc(C(C)C(=O)O)c1 (stereo unspecified)	-10%
C[C@@H](C(=O)NCC1CC1)c1ccc(OS(=O)(=O)C(F)(F)F)cc1	12%
CC(C)c1ccc(C(C)C(=O)O)cc1 (stereo unspecified)	15%
CC(C(=O)O)c1ccc(C2CCCCC2)cc1 (stereo unspecified) [HEXAPROFEN]	10%
CC(Cc1cccc(C(C)C(=O)O)c1)c1ccccc1 (stereo unspecified)	0%
CC(=O)c1cccc([C@@H](C)C(=O)O)c1	5%
CC(C(=O)O)c1ccc(NS(=O)(=O)C(F)(F)F)cc1 (stereo unspecified)	10%
C[C@@H](C(=O)NC1CC1)c1ccc(OS(=O)(=O)C(F)(F)F)cc1	-11%
C[C@@H](C(=O)Nc1cccnc1)c1ccc(OS(=O)(=O)C(F)(F)F)cc1	5%
CC(C(=O)O)c1ccc(NS(C)(=O)=O)cc1 (stereo unspecified)	-8%
CC(C(=O)O)c1cccc(Oc2ccccc2)c1 (stereo unspecified) [FENOPROFEN]	-17%
CC(C(=O)O)c1cccc(C(=O)c2ccco2)c1 (stereo unspecified)	-3%
CC(C(=O)O)c1cccc(Cc2ccccc2)c1 (stereo unspecified)	10%
CC(C(=O)O)c1ccc(-c2cccs2)cc1 (stereo unspecified)	11%
CC(C(=O)O)c1cccc(C(=O)c2ncco2)c1 (stereo unspecified)	26%
CC(C(=O)O)c1ccc(N2Cc3ccccc3C2=O)cc1 (stereo unspecified) [INDOPROFEN]	50%
C[C@@H](C(=O)NC1CCCC1)c1ccc(OS(=O)(=O)C(F)(F)F)cc1	0%

Assay: Inhibition of CXCL1-induced cell migration human PMN cells at 0.1 uM chemotaxis assay
Assay type: functional
Procedure, shortened: as §1

Compound	Inhibition
CC(C(=O)O)c1ccc(N2Cc3ccccc3C2=O)cc1 (stereo unspecified) [INDOPROFEN]	40%

Assay: Inhibition of CXCL8-induced cell migration in human PMN cells 0.1 uM chemotaxis assay
Assay type: functional
Procedure, shortened: as §1

Compound	Inhibition
CCC(C)c1cccc(C(C)C(=O)O)c1 (stereo unspecified)	50%
